Results as given in ChEMBL document CHEMBL3232927 (J Med Chem, 2014).

Columns and labels:
[1] = Half life of the compound at C2 position in acetone-d6/D2O/CF3CO2H at 0.01 M by NMR spectroscopy analysis; assay type: physicochemical
Method in brief: (§1)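 Silicates dissolved in acetone/water 10:1 (v/v) containing 1% TFA (measured pH 1.2) at ambient temperature. Silicate ester cleavage followed over time by NMR spectroscopy.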

MDA-MB-231 = test: Cytotoxicity against human MDA-MB-231 cells after 72 hrs by MTT assay; assay type: functional, cell-based; settings: MDA-MB-231, 72 h
Method in brief: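 MDA-MB-231 cells grown in MEM with 10% FBS and 1% pen/strep at 37 °C, seeded at 8000 cells/well in MEM with 5% FBS. 10 mM DMSO stocks were serially diluted in MEM/5% FBS: 1–10 000 nM for PTX-silicates, 0.1–1000 for DTX-silicates. Exposure 72 h, then MTT added and absorbance at 490 nm read at 60 min. IC50 from nonlinear regression of log concentration vs response; median of the IC50 distribution within the 95% confidence interval.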

[2] = Retention time of the compound up to by LC/MS analysis; assay type: physicochemical
Method in brief: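 Reversed-phase LC/MS on a C18 (ODS) column, 5 μm, 4.6 × 150 mm, flow 1 mL/min. Gradient from 56/44 to 98/2 methanol/water containing 15 mM NH4OAc over 15 min, then a final hold.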

[3] = Half life of the compound at C7 position in acetone-d6/D2O/CF3CO2H at 0.01 M by NMR spectroscopy analysis; assay type: physicochemical; method in brief: as §1

For `CCO[Si](OCC)(OCC)O[C@@H](C(=O)O[C@H]1C[C@@]2(O)[C@@H](OC(=O)c3ccccc3)[C@@H]3[C@]4(OC(C)=O)CO[C@@H]4C[C@H](O)[C@@]3(C)C(=O)[C@H](O)C(=C1C)C2(C)C)[C@@H](NC(=O)OC(C)(C)C)c1ccccc1`, the t1/2 [1] was 11 min, the IC50 (MDA-MB-231) was 2.5 nM and the Retention_time [2] was 14.1 min.
`CCO[Si](O[C@@H](C(=O)O[C@H]1C[C@@]2(O)[C@@H](OC(=O)c3ccccc3)[C@@H]3[C@]4(OC(C)=O)CO[C@@H]4C[C@H](O)[C@@]3(C)C(=O)[C@H](OC(C)=O)C(=C1C)C2(C)C)[C@@H](NC(=O)c1ccccc1)c1ccccc1)(OC(C)(C)C)OC(C)(C)C` gave a t1/2 [1] of 12000 min, an IC50 (MDA-MB-231) of 260 nM and a Retention_time [2] of 16.1 min.
Work on `CC(=O)O[C@H]1C(=O)[C@@]2(C)[C@H]([C@H](OC(=O)c3ccccc3)[C@]3(O)C[C@H](OC(=O)[C@H](O[Si](OC(C)C)(OC(C)C)OC(C)C)[C@@H](NC(=O)c4ccccc4)c4ccccc4)C(C)=C1C3(C)C)[C@]1(OC(C)=O)CO[C@@H]1C[C@@H]2O` yielded a t1/2 [1] of 120 min, an IC50 (MDA-MB-231) of 4.2 nM and a Retention_time [2] of 15.4 min.
In the case of `CCO[Si](O[C@@H](C(=O)O[C@H]1C[C@@]2(O)[C@@H](OC(=O)c3ccccc3)[C@@H]3[C@]4(OC(C)=O)CO[C@@H]4C[C@H](O)[C@@]3(C)C(=O)[C@H](O)C(=C1C)C2(C)C)[C@@H](NC(=O)OC(C)(C)C)c1ccccc1)(OC(C)(C)C)OC(C)(C)C`, the t1/2 [1] is reported as 13600 min, the IC50 (MDA-MB-231) is reported as 430 nM and the Retention_time [2] is reported as 16.4 min.
With `CC(=O)O[C@H]1C(=O)[C@]2(C)[C@@H](O[Si](OC(C)C)(OC(C)C)OC(C)C)C[C@H]3OC[C@@]3(OC(C)=O)[C@H]2[C@H](OC(=O)c2ccccc2)[C@]2(O)C[C@H](OC(=O)[C@H](O)[C@@H](NC(=O)c3ccccc3)c3ccccc3)C(C)=C1C2(C)C` the t1/2 [3] was 1700 min, the IC50 (MDA-MB-231) was 260 nM and the Retention_time [2] was 16.4 min.
For `CCCCCCCCO[Si](OCCCCCCCC)(OCCCCCCCC)O[C@H]1C[C@H]2OC[C@@]2(OC(C)=O)[C@H]2[C@H](OC(=O)c3ccccc3)[C@]3(O)C[C@H](OC(=O)[C@H](O)[C@@H](NC(=O)c4ccccc4)c4ccccc4)C(C)=C([C@@H](OC(C)=O)C(=O)[C@]12C)C3(C)C`, the t1/2 [3] was 150 min, the IC50 (MDA-MB-231) was 290 nM and the Retention_time [2] was 24.6 min.
`CC(=O)O[C@H]1C(=O)[C@@]2(C)[C@H]([C@H](OC(=O)c3ccccc3)[C@]3(O)C[C@H](OC(=O)[C@H](O[Si](OC(C)=O)(OC(C)(C)C)OC(C)(C)C)[C@@H](NC(=O)c4ccccc4)c4ccccc4)C(C)=C1C3(C)C)[C@]1(OC(C)=O)CO[C@@H]1C[C@@H]2O` showed a t1/2 [1] of 35 min.
With `CCO[Si](OCC)(OCC)O[C@H]1C[C@H]2OC[C@@]2(OC(C)=O)[C@H]2[C@H](OC(=O)c3ccccc3)[C@]3(O)C[C@H](OC(=O)[C@H](O)[C@@H](NC(=O)c4ccccc4)c4ccccc4)C(C)=C([C@@H](OC(C)=O)C(=O)[C@]12C)C3(C)C` the t1/2 [3] was 30 min, the IC50 (MDA-MB-231) was 18 nM and the Retention_time [2] was 14.6 min.
Work on `CCO[Si](OCC)(OCC)O[C@@H](C(=O)O[C@H]1C[C@@]2(O)[C@@H](OC(=O)c3ccccc3)[C@@H]3[C@]4(OC(C)=O)CO[C@@H]4C[C@H](O)[C@@]3(C)C(=O)[C@H](OC(C)=O)C(=C1C)C2(C)C)[C@@H](NC(=O)c1ccccc1)c1ccccc1` yielded a t1/2 [1] of 3.7 min, an IC50 (MDA-MB-231) of 8.3 nM and a Retention_time [2] of 13.8 min.
`CC(=O)O[C@H]1C(=O)[C@@]2(C)[C@H]([C@H](OC(=O)c3ccccc3)[C@]3(O)C[C@H](OC(=O)[C@H](O[Si](OC4CC(C)CCC4C(C)C)(OC4CC(C)CCC4C(C)C)OC4CC(C)CCC4C(C)C)[C@@H](NC(=O)c4ccccc4)c4ccccc4)C(C)=C1C3(C)C)[C@]1(OC(C)=O)CO[C@@H]1C[C@@H]2O` (stereo partly specified) gave a t1/2 [1] of 69000 min, an IC50 (MDA-MB-231) of 590 nM and a Retention_time [2] of 24.5 min.
For `CCCCCCCCO[Si](OCCCCCCCC)(OCCCCCCCC)O[C@@H](C(=O)O[C@H]1C[C@@]2(O)[C@@H](OC(=O)c3ccccc3)[C@@H]3[C@]4(OC(C)=O)CO[C@@H]4C[C@H](O)[C@@]3(C)C(=O)[C@H](OC(C)=O)C(=C1C)C2(C)C)[C@@H](NC(=O)c1ccccc1)c1ccccc1`, the t1/2 [1] was 12 min, the IC50 (MDA-MB-231) was 7 nM and the Retention_time [2] was 22.1 min.
With `CC(=O)O[C@@]12CO[C@@H]1C[C@H](O)[C@@]1(C)C(=O)[C@H](O)C3=C(C)[C@@H](OC(=O)[C@H](O[Si](OC(C)C)(OC(C)C)OC(C)C)[C@@H](NC(=O)OC(C)(C)C)c4ccccc4)C[C@@](O)([C@@H](OC(=O)c4ccccc4)[C@H]21)C3(C)C` the t1/2 [1] was 260 min, the IC50 (MDA-MB-231) was 0.2 nM and the Retention_time [2] was 15.9 min.
Molecule `CCO[Si](OCC)(OCC)O[C@H]1C[C@H]2OC[C@@]2(OC(C)=O)[C@H]2[C@H](OC(=O)c3ccccc3)[C@]3(O)C[C@H](OC(=O)[C@H](O[Si](OCC)(OCC)OCC)[C@@H](NC(=O)c4ccccc4)c4ccccc4)C(C)=C([C@@H](OC(C)=O)C(=O)[C@]12C)C3(C)C` has a t1/2 [3] of 33 min, a t1/2 [1] of 4.6 min and an IC50 (MDA-MB-231) of 12 nM. For the same molecule, the Retention_time [2] was 16.6 min.
Molecule `CC[Si](CC)(CC)O[C@@H](C(=O)O[C@H]1C[C@@]2(O)[C@@H](OC(=O)c3ccccc3)[C@@H]3[C@]4(OC(C)=O)CO[C@@H]4C[C@H](O)[C@@]3(C)C(=O)[C@H](OC(C)=O)C(=C1C)C2(C)C)[C@@H](NC(=O)c1ccccc1)c1ccccc1` has an IC50 (MDA-MB-231) of 220 nM and a Retention_time [2] of 15.4 min.
For `CC(=O)O[C@H]1C(=O)[C@@]2(C)[C@H]([C@H](OC(=O)c3ccccc3)[C@]3(O)C[C@H](OC(=O)[C@H](O)[C@@H](NC(=O)c4ccccc4)c4ccccc4)C(C)=C1C3(C)C)[C@]1(OC(C)=O)CO[C@@H]1C[C@@H]2O` [PACLITAXEL], the IC50 (MDA-MB-231) was 5.6 nM and the Retention_time [2] was 10.5 min.
In the case of `CC(=O)O[C@H]1C(=O)[C@]2(C)[C@@H](O[Si](OC(C)C)(OC(C)C)OC(C)C)C[C@H]3OC[C@@]3(OC(C)=O)[C@H]2[C@H](OC(=O)c2ccccc2)[C@]2(O)C[C@H](OC(=O)[C@H](O[Si](OC(C)C)(OC(C)C)OC(C)C)[C@@H](NC(=O)c3ccccc3)c3ccccc3)C(C)=C1C2(C)C`, the t1/2 [3] is reported as 1500 min, the t1/2 [1] is reported as 130 min and the IC50 (MDA-MB-231) is reported as 1600 nM. The Retention_time [2] was 18.9 min.
`CC(=O)O[C@@]12CO[C@@H]1C[C@H](O)[C@@]1(C)C(=O)[C@H](O)C3=C(C)[C@@H](OC(=O)[C@H](O)[C@@H](NC(=O)OC(C)(C)C)c4ccccc4)C[C@@](O)([C@@H](OC(=O)c4ccccc4)[C@H]21)C3(C)C.O.O.O` [DOCETAXEL] gave an IC50 (MDA-MB-231) of 1 nM and a Retention_time [2] of 10.9 min.
Molecule `CCCCCCCCO[Si](OCCCCCCCC)(OCCCCCCCC)O[C@H]1C[C@H]2OC[C@@]2(OC(C)=O)[C@H]2[C@H](OC(=O)c3ccccc3)[C@]3(O)C[C@H](OC(=O)[C@H](O[Si](OCCCCCCCC)(OCCCCCCCC)OCCCCCCCC)[C@@H](NC(=O)c4ccccc4)c4ccccc4)C(C)=C([C@@H](OC(C)=O)C(=O)[C@]12C)C3(C)C` has a t1/2 [3] of 200 min, a t1/2 [1] of 18 min and an IC50 (MDA-MB-231) of 280 nM.
